Assay results published in ChEMBL document CHEMBL4480389, “Chemoenzymatically synthesized ganglioside GM3 analogues with inhibitory effects on tumor cell growth and migration” (Eur J Med Chem, 2019).
Calls of active or inactive are those of the source. No cut-off for these calls is given here.

Columns and labels:
B16-F10 = test: Antimigratory activity against mouse B16F10 cells at 6.25 to 12.5 uM after 12 hrs by wound healing assay
HCT-116 = test: Antiproliferative activity against human HCT116 cells after 48 hrs by MTT assay; assay type: functional, cell-based; conditions: HCT-116, 48 h
How it was run: (§1)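 Cells were seeded at 8×10^3 per well in RPMI-1640 with 10% heat-inactivated FBS. They were treated for 48 h at 37 °C, 5% CO2 with 20, 200, 400 or 1000 μM analogue, or DMSO vehicle. MTT (5 mg/mL solution) was added for 4 h, and absorbance was read at 570 nm. Viability was taken relative to vehicle control, as means ± SD of three independent experiments.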

HCCLM3 = test: Antimigratory activity against human HCCLM3 cells at 50 uM after 48 hrs by wound healing assay; assay type: functional, cell-based
How it was run: (§2)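 Near-confluent monolayers (1.5×10^5 cells per well, RPMI-1640 with 10% FBS) were scratched with a pipette tip and washed twice with serum-free medium. They were then exposed for 48 h to analogue in fresh FBS-containing medium, with DMSO medium as control. Wounds were photographed, and migration was expressed as % of 0 h (wound width at endpoint/width at 0 h). Done in triplicate.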

B16 = test: Antimigratory activity against mouse B16 cells at 6.25 to 12.5 uM after 48 hrs by wound healing assay; assay type: functional, cell-based
How it was run: as §2

K562 = test: Antiproliferative activity against human K562 cells after 48 hrs by MTT assay; assay type: functional, cell-based; conditions: K562, 48 h
How it was run: as §1

Row | IC50 (HCT-116) | IC50 (K562) | SMILES | Activity (B16-F10) | Activity (HCCLM3) | Activity (B16)
1 | 64.2 µM | 160 µM | CCCCCCCCCCCCC/C=C/[C@@H](O)[C@H](CO[C@H]1O[C@H](CO[C@]2(C(=O)O)C[C@H](O)[C@@H](NC(C)=O)[C@H]([C@H](O)[C@H](O)CO)O2)[C@@H](O)[C@H](O)[C@@H]1O)NC(=O)CCCCCCCCCCCCCCCCC | Active | inactive | Active
2 | 130 µM | 206 µM | CCCCCCCCCCCCC/C=C/[C@@H](O)[C@@H](N)CO[C@@H]1O[C@H](CO[C@]2(C(=O)O)C[C@H](O)[C@@H](NC(C)=O)[C@H]([C@H](O)[C@H](O)CO)O2)[C@H](O)[C@H](O)[C@H]1O | Active | Active | Active
3 | 86.2 µM | 396 µM | CCCCCCCCCCCCC/C=C/[C@@H](O)[C@H](CO[C@@H]1O[C@H](CO[C@]2(C(=O)O)C[C@H](O)[C@@H](NC(C)=O)[C@H]([C@H](O)[C@H](O)CO)O2)[C@H](O)[C@H](O)[C@H]1O)NC(=O)CCCCCCCCCCCCCCCCC | Active | inactive | Active
4 | 182 µM | 148 µM | CCCCCCCCCCCCC/C=C/[C@@H](O)[C@@H](N)CO[C@H]1O[C@H](CO[C@]2(C(=O)O)C[C@H](O)[C@@H](NC(C)=O)[C@H]([C@H](O)[C@H](O)CO)O2)[C@@H](O)[C@H](O)[C@@H]1O | Active | Active | Active
